# Measured values taken from the EternaBench riboswitch data.
# Test system: MS2 coat protein
# Assay: apparent Kd, MS2 coat protein; higher = weaker binding; RNA-MaP array; FMN 200 µM where present
# Procedure, shortened: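 Stalled E. coli RNA polymerase produced the designs on Illumina sequencing-chip clusters. SNAP-549-labelled MS2 coat protein was added from 0.7 or 1.5 nM, doubling to 3 µM, without and then with constant ligand, in 100 mM Tris-HCl pH 7.5, 80 mM KCl, 4 mM MgCl2, BSA, DTT, yeast tRNA and Tween-20. The apparent Kd is the median of filtered per-cluster fits of green signal normalised to red-channel RNA signal and control-cluster median Fmax.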
# [1] = designed as: OFF switch for flavin mononucleotide, no ligand
# [2] = ligand present: flavin mononucleotide, designed as: OFF switch for flavin mononucleotide
# [3] = designed as: ON switch for flavin mononucleotide, no ligand
# [4] = ligand present: flavin mononucleotide, designed as: ON switch for flavin mononucleotide
Sequence,apparent Kd [1],apparent Kd [2],apparent Kd [3],apparent Kd [4]
UUAUAUAGUGUGAGGAUAUGCUGGUCCUUGGAUCAGCAGAAGGCACAUGAGGAUCACCCAUGUAGUUAAAUUUA,34.4 nM,134 nM,,
UCUUGACAUGAGGAUCACCCAUGUCAGGAUAUAGUAGGACAAAUAAAUAAAAGUUCUACUAGAAGGGACGUGGG,20.4 nM,26.7 nM,,
UUUAUGUCAGGAUAUGAGUCGUAGAACAAUAGUACUACGUCUCAGAAGGGACAUGAGGAUCACCCAUGUGCCUC,40.4 nM,316 nM,,
UUGUAGUACGUAGGAUAUCAUUGAGGAUCACCCUGAGAAGGACGUGAGGACAUGAGGAUCACCCAUGUGGAUCACCCAUGUCAU,329 nM,231 nM,,
GGUACCUUUACAGGAUAUGCUAGGGUUUCCUUAGCAGAAGGGUGAUACAUGAGGAUCACCCAUGUGGUGCCAGGGCGUGAGCCC,,,117 nM,341 nM
GCACGAUAUCAGGAUAUGACUAGCUGCGGCUAGUCAGAAGGGAUGACAUGAGGAUCACCCAUGUGAUCACGUGC,57.6 nM,78.7 nM,,
GGUCCACAUGAGGAUCACCCAUGUUAGGAUAUCUCGCCCGAGUCGUUAUGGGCCGGGCAGAGAAGGAAUGUGAA,21.7 nM,20.2 nM,,
AUCAGCUCGUCAGGAUAUACGUCACUGCGUCAGCAGUGUCGUAAGAUCACAUGAGGAUCACCCAUGUAGAAGGGACGAGCUGAU,5.31 nM,5.49 nM,,
UGAUCACAUGAGGAUCACCCAUGUCAGGAUAUCUACAUUGAAGCUGCGGCUUCAAUGUAGAGAAGGGAUAUAAU,99 nM,229 nM,,
CUUCAGUCAGGAUAUGUUAAUCUCGCCACUCGGCGAACCGGACAGAAGGGACAUGAGGAUCACCCAUGUUAAAA,34.7 nM,19.7 nM,,
UGUGUGAGACAGGAUAUGCUGGUUGUGUGGCGGGUAGAAGGGUCUACAUGAGGAUCACCCAUGUGGCCGGUUGG,22 nM,22.8 nM,,
UGUGCGUAUGUGAGGAUAUGCUGGUCCUUGGAUCGGCAGAAGGCACAUGAGGAUCACCCAUGUGGUGUCGUUCC,144 nM,57.8 nM,,
CUUAGACAUGAGGAUCACCCAUGUGAGGAUAUGAUGCGAUCGUCGAAAGACGAUAGCAUCAGAAGGCACAUAUG,132 nM,301 nM,,
GGAUGACAAAGUCAUCCAAUUCGAACAUGAGGAUCACCCAUGUAGGAUAUGCUUCUCAAAGAGAAGCAGAAGGACAUGUGCUUU,32.8 nM,182 nM,,
GACCUCACGGUCAGGAUAUCAGAACGUAAUGCGCAUGAGAAGGGACAUGAGGAUCACCCAUGUGGGCUCGUCGC,13.5 nM,17 nM,,
GCUGUCGCAUGAGGAUAUGGUCAGCUUUGCUGACCAGAAGGCAUGUCAAUAGACAUGAGGAUCACCCAUGUAGUAAAGACAGCU,,,375 nM,33.9 nM
CGCUGAGCGGUGAGGAUAUCGUGUUCGAAAGAACGUGAGAAGGCACAUGAGGAUCACCCAUGUGAUCCUCAUCG,17.1 nM,28.1 nM,,
GUAGAUAGAUAGAAGGUAUGGUAUUAGAUUAAAUAAGGAUAUAUGAACAUGAGGAUCACCCAUGUAUUAUGGGAUAGAUAGACU,,,228 nM,153 nM
AUACUCAUGUAAGGAUAUGCAGCCGUUUCGGCUGCAGAAGGUACUAUAAUACAUGAGGAUCACCCAUGUCUUUUUAAUUUUUAC,,,281 nM,38.9 nM
CGAUCGUUGCAGAAGGUUAAAUAAUUAUCUACAUGUUUUACAUGAGGAUCACCCAUGUUUAUGUUGAAGGAUAUGCAAGGGUCG,8.02 nM,8.09 nM,,
CAACCGUUGCAGAAGGUUAAAUAAAUCAACUUAUGGACAACAUGAGGAUCACCCAUGUUUUUGUUGAAGGAUAUGCAAGGGUUG,6.25 nM,5.85 nM,,

Sequence,apparent Kd [1],apparent Kd [2],apparent Kd [3],apparent Kd [4]
GUGCCUUGGGAGAAGGUUAUGUGCAAAGCAUUUAAAGGAUAUUCAUACCGGAAACGGACAUGAGGAUCACCCAUGUGGCACAAA,,,621 nM,150 nM
GCAGGAUAAGUCAGGAUAUACCUAUGGAUACAUAGGUAGAAGGGACAUGAGGAUCACCCAUGUUACUCGCCUGC,12.6 nM,23.6 nM,,
GUCAGCUCGUGAGGAUAUACAACACUGCUUCGCCAGUGUAUUAAGAUCACAUGAGGAUCACCCAUGUAGAAGGCACGAGCUGAU,14.4 nM,216 nM,,
GUGCGGUAGGAGAAGGACGGAGGGUUCUUUUCAUACAUGAGGAUCACCCAUGUAGGAUAUCCUACCUCACGCGGCCUACUACAG,8.11 nM,11.4 nM,,
GCCAACUUAUGAGGAUAUGGCACCUUAUUGGUGCCAGAAGGCAUGUGUAUUCACAUGAGGAUCACCCAUGUAUUAUAGUUGGCA,,,498 nM,48.1 nM
CGCAGUACUUAGGUACCACACAUGAGGAUCACCCAUGUAUCACAGGAUAUGCAUGAUAUAUUCAGGCAGAAGGGUGAUCUUACC,,,79.7 nM,318 nM
AACUAGCUAGGAUAUACAUGAGGAUCACCCAUGUAAAAAAAAAAAAAAAGAUUUAUAUGUAGAAGGAGCUAGUA,40.1 nM,65.8 nM,,
GGACAUCCCACAGGAUAUGCUGGACUUUGUCCAGCAGAAGGGUGAAGAACAUGAGGAUCACCCAUGUGGAUGUCCAUAUUUAAU,,,1440 nM,95.4 nM
AGGACAAGGCAGAAGGGACAUGAGGAUCACCCAUGUACCGUGGUUCAGCAGUCAGGAUAUGCCAUAUGUAAACAUAUCGUAAGA,12.1 nM,108 nM,,
ACAUGAGGAUCACCCAUGUGUACAUAGGAUAUUGAGGAUUAGGGAUAAAGUGAAGAGAUUGCCCACAAGAAGGAUGAAAGUGUU,,,9.82 nM,8.82 nM
AAGUGUAUAGGAUAUGCGUGGAAAAGGUGUAUUCACCAGCGACAUGAGGAUCACCCAUGUAGAAGGGUAUGUAA,94.6 nM,54.5 nM,,
AGAUGUGAACAUGAGGAUCACCCAUGUGACUAGGUUUAUUUCAGAAGGCAUUAAUAGAGAUUAUAUGAGGAUAUGAAGUUUUAA,,,11.8 nM,7.11 nM
AGAUUUGUACAUGAGGAUCACCCAUGUUAAUAGGUGUUUGUCAGAAGGCAUUAAGAGAGAAUUAAUGAGGAUAUGAAGUUUCAU,,,59.2 nM,36.2 nM
UGUCAUUUACAGAAGGGUAGUUGGGUUUUACAUGAGGAUCACCCAUGUUUUACAGGAUAUGUGUUUUGUUACUAUUAAAGUUCA,66.5 nM,123 nM,,
ACAUGAGGAUCACCCAUGUAAUGAAGGGUACUAUACUAAACGUAGGAUAUCGAUGUAAGAUUGUACGAGAAGGACGAUUGCCUU,,38.8 nM,,
GGUCUUCAAGUCAGGAUAUCGUCUAAUAGAUAUAACGAGAAGGGACAUGAGGAUCACCCAUGUCGUCUCAUCAG,23.6 nM,69.1 nM,,
GCAGUGCGAGGAUAUACAUGAGGAUCACCCAUGUGAGAAUAAGAAGUGAGGAAGAAAAGUAGAAGGCGCGUUGG,52.4 nM,155 nM,,
AUAAUUUUAUAUAUCUAUUUAAUCAGAAGGCAUAACAUGAGGAUCACCCAUGUAAAUUAAUGUUAUGAGGAUAUGAUAUGGUUA,11.3 nM,78 nM,,
GCUGCUAUCACAGGAUAUUACAUGGGAAAGAGUACAUGAGGAUCACCCAUGUAAAAGAUCAUAAAUAAGAAGGGUGAUAGCAGC,,,150 nM,256 nM
UAUCUAUUUAUGGGAUUAGAAUAUGAGGAUAUCAUUUUUUUAUACAUGAGGAUCACCCAUGUUUCUGAGAAGGCAUAUUUAAUA,,,16.9 nM,5.72 nM
CGAUACAUGAGGGUCUCCCAUGACAUGAGGAUCACCCAUGUGCAGGAUAUACGUGUGAUGGUAUAGUAGAAGGGCAGUCUAUGU,70.6 nM,99.9 nM,,
